Most compounds without a hit are left out; they make up all but 1.1% or so of the library.
TbMetRS inhib = T. brucei MetRS inhibitors, primary screen, biochemical, luminescence. methionyl-tRNA synthetase (Trypanosoma brucei brucei). purified T. brucei MetRS, ATP depletion, Kinase-Glo luminescence. inhibition, % at 11.9 µM. hit rate 0.4% among 360,000;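 active = inhibition above a per-plate cutoff of the control wells' mean inhibition plus 3 SD, cut at about 5.5% in these data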;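 also: 0% = DMSO wells median and 100% = median of wells with control inhibitor compound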
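assay system = parasite MetRS enzyme | timing = 15 min preincubation, 2 h reaction, all 25 °C | evaluation = percent inhibition relative to median high and low control wells | medium = HEPES buffer containing pyrophosphatase, BSA, spermine, DTT | compound = single dose, 11.9 µM final nominal, 0.9% final DMSO | detection = Kinase-Glo luminescence, ATP depletion format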
MT1-MMP act inh = blockers of MT1-MMP proenzyme processing, primary screen, HT1080 RFP-PRO-GFP cells, GFP/RFP fluorescence; hit rate 0.061% among 360,000; GFP/RFP ratio fluorescence, overnight; percent of plate control window, DMSO zero; GFP/RFP ratio change, % at 20 µM;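 active = GFP/RFP ratio change of at least 30% with cell ATP level not reduced by more than half and red fluorescence within 50% of control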
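system = RFP-PRO-GFP reporter HT1080 cells | dosing = 20 µM single dose, 1% DMSO | timing = overnight cell settling, then overnight compound exposure, 37 °C, 5% CO2 | read-out basis = GFP/RFP fluorescence ratio | controls = DMSO and RFP-L50D-GFP cell wells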
SKN-1 inh = suppressors of acrylamide-induced Pgst-4::GFP reporter in worms, primary screen, SKN-1 inhibitor project, whole organism, uHTS, GFP/RFP fluorescence ratio, strain VP596; AID 624304, 2012; inhibition, % at 21.8 µM; hit rate 0.49% among 360,000; C. elegans VP596 Pgst-4::GFP/RFP ratio, 24 h;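 active = interference check ratio from 0.5 to 1.5 plus GFP to RFP signal ratio inhibition reaching or exceeding a fixed threshold, cut at about 30% in these data, passing the limit was not always enough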
GC-B act = human GC-B receptor activators, primary screen, HEK293 GC-B cells, cGMP TR-FRET, EC30 CNP | Atrial natriuretic peptide receptor 2 (Homo sapiens), P20594 | 0% at EC30 CNP, 100% saturating CNP | activation, % at 10 µM | hit rate 0.11% among 370,000;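 active = activation at 10 µM reaching about 35% in either raw or pattern-adjusted values, limit read from the data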
Target sequence (P20594 whole entry, looked up): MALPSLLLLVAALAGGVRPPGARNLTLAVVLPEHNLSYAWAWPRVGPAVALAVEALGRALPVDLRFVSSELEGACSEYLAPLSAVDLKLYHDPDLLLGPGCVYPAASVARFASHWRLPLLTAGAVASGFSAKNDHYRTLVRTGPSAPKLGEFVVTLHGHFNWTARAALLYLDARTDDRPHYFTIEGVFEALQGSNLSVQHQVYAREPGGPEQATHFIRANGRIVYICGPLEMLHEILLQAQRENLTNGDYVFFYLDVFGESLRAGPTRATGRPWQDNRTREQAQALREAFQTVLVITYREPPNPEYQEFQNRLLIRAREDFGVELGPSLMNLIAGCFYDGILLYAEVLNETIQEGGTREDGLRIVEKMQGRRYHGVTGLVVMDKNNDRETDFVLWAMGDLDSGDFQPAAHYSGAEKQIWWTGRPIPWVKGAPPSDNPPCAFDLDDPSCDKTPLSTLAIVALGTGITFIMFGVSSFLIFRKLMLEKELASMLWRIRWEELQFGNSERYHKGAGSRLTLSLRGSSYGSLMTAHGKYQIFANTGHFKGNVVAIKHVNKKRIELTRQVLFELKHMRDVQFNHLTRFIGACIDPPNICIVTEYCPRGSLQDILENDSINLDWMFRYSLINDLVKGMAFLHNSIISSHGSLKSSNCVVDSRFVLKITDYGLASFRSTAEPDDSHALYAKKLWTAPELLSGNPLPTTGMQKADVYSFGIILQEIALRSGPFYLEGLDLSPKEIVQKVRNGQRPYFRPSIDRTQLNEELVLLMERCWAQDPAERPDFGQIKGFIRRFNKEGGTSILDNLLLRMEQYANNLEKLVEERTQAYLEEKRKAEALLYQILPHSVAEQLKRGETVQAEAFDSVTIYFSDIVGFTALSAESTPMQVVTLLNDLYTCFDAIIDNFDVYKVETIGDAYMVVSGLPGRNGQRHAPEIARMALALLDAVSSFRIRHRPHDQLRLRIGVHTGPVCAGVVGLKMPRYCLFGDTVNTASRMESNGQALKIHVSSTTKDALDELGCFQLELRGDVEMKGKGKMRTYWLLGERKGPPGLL
GC-A act = GC-A stimulated cGMP production enhancers – HEK293 GC-A cells, cGMP TR-FRET, EC30 ANP, primary screen; Atrial natriuretic peptide receptor 1 (Homo sapiens), P16066; 0% at EC30 ANP, 100% saturating ANP; activation, % at 10 µM; hit rate 0.14% among 370,000; in the data active = activation above about 40%
A1 inh = caspase 3/7 activation in MEF A1-2A-BIM cells, primary screen, A1 inhibitor project, cell-based, luminescence, HTS; Caspase-Glo 3/7 luminescence, 3 h; percent of clofoctol response, vehicle zero; caspase activation, % (test concentration not listed); hit rate 0.066% among 330,000; AID 2462, 2010;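 active = over half of replicate activation scores above 10%, or exactly half above 10 with the replicate mean above 10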
Tb MetRS conf = T. brucei MetRS inhibitors, confirmation, biochemical, luminescence; inhibition, % at 11.9 µM; AID 624412, 2012; hit rate 93% among 1,400; T. brucei MetRS enzyme, luminescence (ATP depletion); shares compounds with TbMetRS inhib; in the data active = inhibition above about 7%
Jurkat cytotox = Jurkat T cell cytotoxicity, cytotoxicity control for T. brucei MetRS inhibitor project, luminescence, high throughput; shares compounds with TbMetRS inhib; inhibition, % at 8.3 µM; Jurkat cells viability, ATP luminescence; AID 624413, 2012; hit rate 12% among 1,400; in the data active = inhibition above about 15%;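 also: 0% = vehicle and 100% = reference inhibitor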
Tb MetRS inh FP = T. brucei MetRS inhibitors, orthogonal assay for T. brucei MetRS inhibitor project, biochemical, fluorescence polarization; shares compounds with TbMetRS inhib; purified T. brucei MetRS; inhibition, % at 11.9 µM; hit rate 44% among 1,400; in the data active = inhibition above about 17%;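 also: 0% = vehicle wells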
* marks the source's active call; other numbers are inactive results.

How did CCC[C@H]1[C@@H](NC(=O)C2CCCCC2)CC[C@@]23CCCN2C(=O)CCC[C@@H]13 do in these assays?
GC-B act: -4.4; GC-A act: 0.9

What do the screens show for `O=C(COC(=O)c1ccc(Sc2ncn[nH]2)c([N+](=O)[O-])c1)Nc1ccc(Cl)cc1`?
GC-B act: -4.3; GC-A act: -1.3

How did FC(F)(F)c1cccc(NC(=S)NCc2ccccc2)c1 do in these assays?
TbMetRS inhib: 2.7; MT1-MMP act inh: -2.3; SKN-1 inh: 3.9; GC-B act: -0.8; GC-A act: -0.5; A1 inh: -0.2

What do the screens show for `CCc1cc(=O)n2[nH]c(C)c(-c3ccc(OC)cc3)c2n1`?
TbMetRS inhib: 0.3; MT1-MMP act inh: -3.2; SKN-1 inh: 17.7; GC-B act: 13.5; GC-A act: 10.7; A1 inh: -0.6

What do the screens show for `CCC(NC(=O)c1ccc2c(ccn2Cc2cccc(-c3ccc(C(=O)O)cc3)c2)c1)c1ccccc1` (stereo not drawn)?
GC-B act: -8.9; GC-A act: -8.0

How did O=C(c1cccnc1)N1CCN(c2ccc([N+](=O)[O-])cc2Cl)CC1 do in these assays?
TbMetRS inhib: 5.8*; MT1-MMP act inh: 6.5; SKN-1 inh: 9.8; GC-B act: -1.0; GC-A act: -0.9; A1 inh: 0.6; Tb MetRS conf: 16.5*; Jurkat cytotox: 1.5; Tb MetRS inh FP: 8.8

How did Cn1nc(C(F)(F)F)c(-c2ccc(F)cc2)c1NC(=O)Nc1ccc(F)cc1 do in these assays?
TbMetRS inhib: 9.4*; MT1-MMP act inh: 6.1; SKN-1 inh: 4.9; GC-B act: 4.2; GC-A act: -5.1; A1 inh: 0.4; Tb MetRS conf: 21.2*; Jurkat cytotox: 6.0; Tb MetRS inh FP: 14.4

Results for Cc1cc(NC(=O)c2ccc(Cl)cc2Cl)n(CCC#N)n1 ?
TbMetRS inhib: 6.4*; MT1-MMP act inh: 4.9; SKN-1 inh: -13.4; GC-B act: 4.7; GC-A act: -2.7; A1 inh: 0.2; Tb MetRS conf: 13.4*; Jurkat cytotox: 5.2; Tb MetRS inh FP: 12.3

How did O=C(NCc1n[nH]c(=S)n1Cc1ccccc1)c1ccc(Cl)cc1Cl do in these assays?
TbMetRS inhib: 5.8*; MT1-MMP act inh: 4.8; SKN-1 inh: -1.7; GC-B act: 2.1; GC-A act: 2.7; A1 inh: 0.4; Tb MetRS conf: 12.7*; Jurkat cytotox: 0.8; Tb MetRS inh FP: 5.4

What do the screens show for `CCCCCCn1c(SCC(=O)Nc2cc(C)on2)nc2ccccc2c1=O`?
TbMetRS inhib: -0.5; MT1-MMP act inh: -4.8; SKN-1 inh: 0.2; GC-B act: -1.4; GC-A act: 7.7; A1 inh: 0.9

Results for O=C(C=Cc1ccccc1)c1c[nH]c2ccccc2c1=O ?
TbMetRS inhib: 36.6*; MT1-MMP act inh: -7.0; SKN-1 inh: 7.7; GC-B act: -1.8; GC-A act: 2.6; Tb MetRS conf: 77.9*; Jurkat cytotox: 93.3*; Tb MetRS inh FP: 56.4*

What do the screens show for `CN1CCCN(C(=O)/C=C/c2ccc(Cl)cc2Cl)CC1`?
TbMetRS inhib: 8.0*; MT1-MMP act inh: 3.8; SKN-1 inh: 3.3; GC-B act: -6.4; GC-A act: -2.7; A1 inh: 1.0; Tb MetRS conf: 17.0*; Jurkat cytotox: -6.2; Tb MetRS inh FP: 1.5

How did Cn1c(SCC(=O)NCCN2CCCCC2)nc2cccnc21 do in these assays?
GC-B act: -4.7; GC-A act: 2.7

Results for O=C(Cc1nc2ccccc2[nH]1)c1ccc([N+](=O)[O-])cc1 ?
TbMetRS inhib: 8.0*; MT1-MMP act inh: 5.5; SKN-1 inh: 3.7; GC-B act: -3.6; GC-A act: 1.1; A1 inh: -1.1; Tb MetRS conf: 5.8*; Jurkat cytotox: 10.4; Tb MetRS inh FP: 7.4

How did CCn1c(SCC(=O)Nc2cccc(NC(C)=O)c2)nc2c([nH]c3ccccc32)c1=O do in these assays?
TbMetRS inhib: -0.3; MT1-MMP act inh: -0.6; SKN-1 inh: -19.7; GC-B act: -1.4; GC-A act: 1.4; A1 inh: -1.0

How did Cn1c(SCC(=O)NCc2ccco2)nnc1-c1c[nH]c2ccccc12 do in these assays?
TbMetRS inhib: 1.2; MT1-MMP act inh: 2.6; SKN-1 inh: 23.2; GC-B act: 1.7; GC-A act: -1.5; A1 inh: 0.0

What do the screens show for `O=C(CN1CCc2onc(-c3ccc(-n4cc(C5=CCCCC5)nn4)cc3)c2C1=O)N1CCOCC1`?
GC-B act: -0.1; GC-A act: 4.5

What do the screens show for `CCc1nnc(NS(=O)(=O)c2ccc(Nc3ccc([N+](=O)[O-])c4nonc34)cc2)s1`?
TbMetRS inhib: 7.0*; MT1-MMP act inh: 1.9; SKN-1 inh: 51.4*; GC-B act: -4.3; GC-A act: -6.8; A1 inh: 1.0; Tb MetRS conf: 10.6*; Jurkat cytotox: -3.5; Tb MetRS inh FP: -2.9

How did O=C(CNC(=O)C1COc2ccccc2O1)N/N=C/c1ccc(O)cc1O (stereo not drawn) do in these assays?
TbMetRS inhib: 11.7*; MT1-MMP act inh: 0.7; SKN-1 inh: 4.9; GC-B act: -1.1; GC-A act: -4.1; A1 inh: -0.1; Tb MetRS conf: 35.7*; Jurkat cytotox: 51.9*; Tb MetRS inh FP: 17.5*

How did COc1cc(CNC2CCCCCCC2)ccc1OCC(N)=O do in these assays?
TbMetRS inhib: -0.6; MT1-MMP act inh: -1.2; SKN-1 inh: -5.4; GC-B act: -0.3; GC-A act: -5.2; A1 inh: 0.8

Source: PubChem (several laboratories)
